Read-outs that look alike come from different tables or passages of the source.
Legend:
[1] = system: GBM culture GBM43; experiment: XTT cell proliferation assay; type: cell-based, Human; conditions: Homo sapiens, 36 h
Summary of the method: (§1)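 Primary human or mouse GBM cultures (DMEM, 10% FBS) were seeded at 5000 cells per 96-well well. Cells were cultured with test compound or vehicle for 36 h. Proliferation was read by XTT assay in quadruplicate. IC50 came from nonlinear-regression curve fitting.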

[2] = system: GBM culture GBM6; experiment: XTT cell proliferation assay; type: cell-based, Human; conditions: Homo sapiens, GBM6, 36 h
Summary of the method: as §1

[3] = type: in vivo, CD-1 mice; conditions: for Kp: brain and plasma
[4] = system: GBM culture GBM-1; experiment: XTT cell proliferation assay; type: cell-based, Mouse; conditions: Mus musculus, GBM1, 36 h
Summary of the method: as §1

[5] = system: EGFRvIII-driven GBM tumors; experiment: Treatment of mice bearing GBM tumors; type: in vivo
Summary of the method: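 Adult (≥3 months) conditional EGFR*/Cdkn2a/Pten/CAG-luc mice under ketamine/xylazine received 250 nL adeno-CMV-Cre stereotaxically into the brain. Tumours were followed by luciferin (225 mg/kg IP) bioluminescence and randomised at the signal threshold. Dosing: 100 mg/kg IP in DMA/Tween 20/Cremophor/saline vehicle, or vehicle alone, thrice weekly ×2 weeks, then twice weekly for >100 days. At 180 days, survivors were perfused with PFA; coronal paraffin sections were H&E-stained. N=5 control, N=4 treated.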

[6] = male, CD-1, mouse, brain, iv, 25 mg/kg
[7] = male, CD-1, mouse, brain, iv, 70 mg/kg
[8] = male, CD-1, mouse, plasma, iv, 25 mg/kg
[9] = male, CD-1, mouse, plasma, iv, 70 mg/kg
[10] = repeat dose, 25 mg/kg i.v. every other day

O=C1OCC/C=C/CC/C=C/C(=N/OCC(=O)N2CCCCC2)Cc2c(Cl)c(O)cc(O)c21 [NXD30001]
IC50 [1]: 86.3 ± 0.2 nM | IC50 [2]: 1220 ± 35.1 nM | AUC(0-t) ([3]; brain, repeated i.v. injections 25 mg/kg every other day, 7 doses): 940 ng·h/g | AUC(0-t) ([3]; brain, single i.v. injection 70 mg/kg): 1073 ng·h/g | Kp ([3]; male, CD-1, mouse, iv, 25 mg/kg): 0.135 | Kp ([3]; male, CD-1, mouse, iv, 70 mg/kg): 0.201 | Cmax [3, 6]: 210 ng/g | Tmax [3, 6]: 0.25 h | half-life [3, 6]: 8.99 h | Cmax [3, 7]: 223 ng/g | Tmax [3, 7]: 0.5 h | half-life [3, 7]: 4.07 h | AUC(0-t) [3, 8]: 6960 ng·h/mL | C0 at 0.5 h [3, 8]: 4530 ng/mL | Vd [3, 8]: 27.9 L/kg | clearance [3, 8]: 59.8 mL/min/kg | half-life [3, 8]: 5.4 h | AUC(0-t) [3, 9]: 5350 ng·h/mL | C0 [3, 9]: 2140 ng/mL | Vd [3, 9]: 51.5 L/kg | clearance [3, 9]: 217 mL/min/kg | half-life [3, 9]: 2.74 h | concentration detected in brain prior to the last dose [3, 10]: less than 10 ng/g | concentration detected in plasma prior to the last dose [3, 10]: less than 10 ng/mL | IC50 [4]: 78.3 ± 8.3 nM | effect on survival (Kaplan-Meier) ([5]; 100 mg/kg i.p. thrice weekly (X2) then twice weekly, versus vehicle): statistically significant prolongation in survival | survival of treated animals ([5]; half of the treated animals, 100 mg/kg i.p. thrice weekly (X2) then twice weekly, N=4 treated): > 180 days | histological analysis of H&E stained brain sections of surviving animals ([5]; surviving treated animals, after 180 days): few remaining tumor cell clusters

From PMC2937276 (Molecular cancer therapeutics, 2010)
